Compound activity (PubChem)
HIV Rev-RRE inh: HIV-1 Rev-RRE binding inhibitors, primary screen, biochemical, FRET, protein-RNA interaction; P05866; Rev peptide-RRE RNA binding; inhibition, % at 8 µM; 0.79% of 97,000 active;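 active = inhibition above the screen-wide mean plus 3 SD, cut at about 35% in these data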;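 also: 0% = median DMSO wells and 100% = median Neomycin B control wells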
Target sequence (P05866 whole entry, looked up): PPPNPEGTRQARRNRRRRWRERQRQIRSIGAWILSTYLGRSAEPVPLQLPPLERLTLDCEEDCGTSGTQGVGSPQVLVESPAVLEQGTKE
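Test system: Cy5-tagged RRE RNA duplex with fluorescein-tagged Rev peptide | Read-out: % inhibition of FRET ratio versus controls | Probe or stimulus: Labelled Rev peptide | Incubation: 5 min RNA-compound premix plus 15 min binding step, 25 °C | Technique: FRET fluorescence readout | Benchmarks: DMSO low control, neomycin B high control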
Cav32 inh: Cav3.2 calcium influx blockers – cell-based, Fluo-4 calcium fluorescence, FDSS, MLSMR library, primary screen; Voltage-dependent T-type calcium channel subunit alpha-1H (Homo sapiens), O95180; Cav3.2-expressing cells; active compounds read low; B-score at 10 µM; 4% of 100,000 active; AID 449739, 2010;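 active = single-dose well whose peak fluorescence ratio is a statistical outlier from its plate by either plate-standardised score or position-corrected B-score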
PTK2B oligo ant: antagonists of Pyk2 self-association, primary screen, Q293 cells, FERM NanoBiT luminescence, HTS. Protein-tyrosine kinase 2-beta (Homo sapiens), Q14289. active compounds read low. z-score (the deposit names both 25 µM and 10 µM). 0.83% of 99,000 active. AID 1347419, 2020;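 active = Z-score of -3 or lower, scaled per plate to the spread of control and sample wells; inactive = z-score above -3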;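 also: negative z-score means lost luminescence so less FERM oligomerization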
Phagocytosis inh: inhibitors of macrophage phagocytosis, primary screen, imaging, J774A.1 cells, IgG beads; J774A.1 macrophage IgG-bead phagocytosis; inhibition, % at 5 µM; 0.07% of 110,000 active;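 active = inhibition above the mean of the plate negative controls plus 5 SD, cut at about 13% in these data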;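 also: phagocytic index as fraction of beads internalized from green versus red external bead signal; plate controls were DMSO negative control for no effect and cytochalasin-D positive control for full effect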
hDAT+cocaine: changed hDAT dopamine uptake under cocaine IC80, either direction, primary screen, cocaine antagonist project, cell-based, LLC-PK1 hDAT, [14C]-dopamine uptake, MLSMR; LLC-PK1 hDAT cells, [14C]-dopamine uptake with cocaine IC80; actives deviate in either direction; B-score at 10 µM; 1.3% of 110,000 active; AID 449768, 2010;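 active = Z score or B-score, a plate-position-corrected score, falls beyond the plate's 99.7% confidence bounds, in either direction; inactive = both scores lie inside the 99.7% bounds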;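 also: scored against the spread of the other compound wells on the same plate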
Target sequence (Q01959 whole entry, looked up): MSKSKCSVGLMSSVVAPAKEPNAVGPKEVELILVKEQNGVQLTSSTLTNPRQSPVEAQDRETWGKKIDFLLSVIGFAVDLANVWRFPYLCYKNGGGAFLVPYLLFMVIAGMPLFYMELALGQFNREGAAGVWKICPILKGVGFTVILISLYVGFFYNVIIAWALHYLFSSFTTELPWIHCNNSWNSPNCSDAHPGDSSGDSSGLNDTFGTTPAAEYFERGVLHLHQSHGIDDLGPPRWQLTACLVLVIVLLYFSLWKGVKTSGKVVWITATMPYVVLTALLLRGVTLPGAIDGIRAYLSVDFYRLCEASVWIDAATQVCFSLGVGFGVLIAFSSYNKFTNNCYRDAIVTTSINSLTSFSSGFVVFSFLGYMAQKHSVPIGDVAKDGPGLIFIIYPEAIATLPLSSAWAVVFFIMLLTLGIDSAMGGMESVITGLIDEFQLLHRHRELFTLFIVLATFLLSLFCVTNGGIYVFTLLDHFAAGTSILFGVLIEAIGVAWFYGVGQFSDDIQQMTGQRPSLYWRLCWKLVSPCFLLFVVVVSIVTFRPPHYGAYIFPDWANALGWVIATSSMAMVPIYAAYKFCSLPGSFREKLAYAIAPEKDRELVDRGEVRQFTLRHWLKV
Measles CPE: compounds protecting cells from measles virus cytopathic effect, primary screen, measles RdRp inhibitor project, single point, MLSMR library, absorbance | Measles virus-infected cells, CPE protection | 1.5% of 140,000 active | protection (pct of control), % at 4 µM; in the data active = protection mostly above about 24%, no sharp cut-off; inactive = mostly below about 26%
* marks the source's active call; other numbers are inactive results; nt = no result shown; [ ] = another dose, or the depositor's remark. Sampled rows, rich in hits. Any-hit rate of the full collection: about 5.9%.

SMILES	HIV Rev-RRE inh	Cav32 inh	PTK2B oligo ant	Phagocytosis inh	hDAT+cocaine	Measles CPE
Cc1nc(C(=O)NC2CCOCC2)sc1C1(C)CC(c2cccc([N+](=O)[O-])c2)=NO1 (stereo not given)	nt	-0.0928	nt	nt	0.827	nt
CCCC(c1nnnn1Cc1cccs1)N1CCN(c2nc3ccccc3s2)CC1 (stereo not given)	1.9	0.46	-3.49*	-0.7	-0.658	0.6
CC(C)Oc1ccc(Cn2c(=O)sc3ccccc32)cc1	17.7	-2.1	-3.28*	nt	-1.43	11.9
COc1ccc(CNC(=O)C(C#N)c2nc3ccccc3nc2N2CCCC2)cc1 (stereo not given)	35.9*	-7.28*	0.93	-1.9	0.0642	4.5
CCOC(=O)c1ccc(Nc2nc(=O)c3cccnc3s2)cc1	2.9	0.572	-1.42	nt	-0.939	70.7*
CC(C)(C)OC(=O)N1CCC(c2c(C(=O)O)cnn2-c2ccccc2)CC1	-3.0	0.347	0.01	0.2	-0.651	31.7*
Cn1cnnc1SCC(=O)NN(c1ccccc1)c1ccccc1	nt	nt	nt	26.8*[artifact]	nt	18.0
O=C(CNC(=O)c1ccccc1)OC(C(=O)c1ccccc1)c1ccccc1 (stereo not given)	nt	nt	nt	-7.7	nt	10.9
O=C(CSc1nnc2c(n1)[nH]c1ccc(F)cc12)OCc1ccccc1	11.8	0.437	1.3	nt	-8.58*	21.8
CC1(C)C=C(c2ccc(C=O)s2)CC(C)(C)N1C=O	nt	nt	nt	-0.5	nt	4.7
COc1ccc(-c2cn(-c3ccc(C)cc3)c(=O)n2CC(=O)Nc2cccc(F)c2)cc1	-6.7	-5.03*	-0.86	-0.9	-0.106	4.0
CCNC(=O)C(=O)NCC1OCCCN1S(=O)(=O)c1cccs1 (stereo not given)	nt	nt	nt	-1.1	nt	1.9
O=C(c1scc2c1CCCC2)N1CCCCC1	-0.7	-0.0795	-0.23	0.4	-1.02	36.0*
Cc1ccc(NS(=O)(=O)c2ccc3c(c2)oc(=O)n3C)cc1F	6.5	-0.33	nt	0.0	0.00382	45.5*
O=S(=O)(c1ccc2ccccc2c1)N1CCC(c2nc(-c3ccncc3)no2)CC1	6.3	-0.174	-0.26	nt	-1.51	21.4
O=C(NC1CCCC1)c1nc2c(nnn2Cc2ccccc2Cl)c(=O)[nH]1	7.0	-3.42*	-0.56	-0.4	0.206	4.3
O=C(Nc1nc2c(ccc3ccccc32)s1)c1ccco1	8.7	-1.65	-3.32*	nt	-0.0193	0.2
CC(C)(C)n1nnnc1C(c1cccnc1)N1CCN(C(=O)c2ccco2)CC1 (stereo not given)	2.8	0.226	-0.28	nt	0.0624	15.0
COCCN(CCOC)c1nc(S(=O)(=O)c2ccc(C)cc2)c(Cl)s1	13.9	-1.22	-0.41	1.5	0.0466	28.3*
CC(C)OC(=O)CSc1nnc(CNc2cccc(Cl)c2)n1C	-0.9	0.619	0.24	nt	-0.421	13.5
CN1CC2([N+](=O)[O-])CC=C(OCCO)C([N+](=O)[O-])(C1)C2 (stereo not given)	nt	nt	nt	2.2	nt	4.3
Cc1ccc(C2CC2C(=O)NNC(=S)Nc2ccc(Cl)cc2)cc1 (stereo not given)	-5.8	-10.1*	0.12	nt	1.09	11.3
CCc1ccc2c(c1)[C@]1(C(=O)N2)[C@@H]2C(=O)N(Cc3ccccc3)C(=O)[C@@H]2[C@@H]2CCCN21	1.7	-1.46	-0.52	0.7	-0.113	11.6
CN1C(c2ccc(F)cc2)=CS/C1=C(/C#N)c1nnc(N2CCOCC2)n1-c1ccccc1	nt	nt	nt	-2.7	nt	6.6
COc1ccc(C2C=C(c3ccc(C)cc3)Nc3ncnn32)cc1 (stereo not given)	56.0*	nt	-1.04	0.4	nt	15.2
SMILES	HIV Rev-RRE inh	Cav32 inh	PTK2B oligo ant	Phagocytosis inh	hDAT+cocaine	Measles CPE
COc1ccccc1N1CCN(C(=O)CCNS(=O)(=O)c2ccc(Br)s2)CC1	7.0	-4.65*	0.67	nt	-3.93*	3.3
COCCNC(C(=O)Nc1cc(Cl)cc(Cl)c1)c1ccccc1 (stereo not given)	13.2	-5.19*	-1.01	0.5	-0.176	14.3
CC1=C(C(N)=O)C(c2ccc(Cl)cc2Cl)n2ncnc2N1 (stereo not given)	1.4	-0.0538	-0.42	nt	0.668	7.4
Cc1ccc(OCC(O)Cn2c3ccccc3c3ccccc32)cc1 (stereo not given)	4.1	nt	-0.37	0.4	1.7*	7.5
COC(=O)CN1C(=S)N(Cc2ccccc2)C(=O)C1CC(=O)Nc1ccc(Br)cc1 (stereo not given)	17.8	-3.39	-0.91	nt	-0.00628	8.9
COc1cc(OC)cc(-c2nc3ccccc3c(=O)n2OC(=O)c2ccc(C)c(C)c2)c1	nt	nt	nt	-14.0	nt	19.2
N#Cc1c(NC(=O)CSc2n[nH]c(N)n2)oc(-c2ccccc2)c1-c1ccccc1	16.1	-3.59	-3.38*	-0.6	-0.0842	20.1
COc1ccc(C2C(C#N)=C(N)Oc3cc4c(cc32)OCO4)cc1 (stereo not given)	7.7	-4.04*	-1.21	1.5	-0.679	5.8
NNC(=O)Cn1c(SCc2ccccc2)nc2ccccc21	7.2	-0.0067	1.08	-1.5	-0.817	3.0
N#CC1=C(N)Oc2cc(O)ccc2C1c1ccncc1 (stereo not given)	9.6	-4.64*	-0.13	-0.1	0.309	7.6
c1ccc(Cn2nnnc2C(c2cccs2)N2CCSCC2)cc1 (stereo not given)	2.0	-3.42	-0.92	nt	-0.23	5.4
COc1ccc(-c2nn(-c3ccccc3)cc2CNC(=O)c2cccc([N+](=O)[O-])c2)cc1	nt	nt	nt	-4.0	nt	21.4
Cc1ccc2nc(SCc3ccc([N+](=O)[O-])cc3)[nH]c2c1	7.6	-5.8*	-0.83	nt	1.01	6.9
Cc1oc(-c2ccc(Cl)cc2)nc1CN1CCCC(C(=O)NCc2ccccn2)C1 (stereo not given)	6.2	0.697	-0.54	-0.4	-0.0498	3.9
CN(C)c1ccc(N/C=C/C(=O)c2ccco2)cc1	27.1	-0.0283	-0.9	178.6*	0.654	20.7
O/N=C1/CC/C(=N\O)c2nn(-c3ccccc3)nc21	nt	-0.799	-1.46	1.2	-8.05*	19.9
CCCCNC(=O)c1sc2ncnc(N3CCc4ccccc4C3)c2c1C	1.5	-5.11*	-0.27	0.6	4.19*	8.5
O=C(c1ccccc1Nc1ccc(SC(F)F)cc1)N1CCCCCC1	12.1	-6.83*	0.25	nt	0.306	2.9
COc1ccc(OC)c(Nc2nc(N)nc(-c3cc4ccccc4o3)n2)c1	2.1	nt	-1.27	35.9*	0.222	9.0
C#CCOCCOCCOCCNc1nc(N2CCN(C(=O)C([C@@H](C)CC)n3cc(C(N)Cc4ccc(O)cc4)nn3)CC2)nc(N2CCN(C(=O)[C@H](CCC(=O)O)n3cc(C(N)CO)nn3)CC2)n1 (stereo not given in full)	nt	1.12	nt	nt	-0.115	nt
Cc1cccc(-c2nc(CN3CCCC(C(=O)NC4CCCCCC4)C3)c(C)o2)c1 (stereo not given)	-3.0	-6.92*	-0.73	nt	-0.18	17.1
CN1CCN(C(=O)c2ccccc2NC(=O)c2cccs2)CC1	1.5	0.00814	0.14	-0.7	0.612	45.4*
Cc1cc(OC(=O)c2ccc(Cl)cc2Cl)nc(C)n1	5.2	2.99	-0.05	nt	-1.11	9.0
C/C(=N/NC(=O)CN1CCN(S(=O)(=O)c2ccc(Br)cc2)CC1)c1cccnc1	nt	nt	nt	-8.8	nt	13.4
O=C(O)CC(Cc1ccccc1)c1ccc2c(c1)OCO2 (stereo not given)	4.4	nt	-0.19	-0.4	nt	26.7
